According to ChEMBL document CHEMBL1124543, “Antiulcer agents. 4. Conformational considerations and the antiulcer activity of substituted imidazo[1,2-a]pyridines and related analogues” (1989):

What was measured:
Format in all cases: functional
[1] = tested on: Canis familiaris; assay: Inhibition of histamine stimulated gastric acid secretion in adult mongrel dogs at 0.1 mg/kg compound administered intravenously; conditions: Canis lupus familiaris, Stomach, route intravenous
Summary of the method: (§1)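 Mongrel dogs with surgically prepared Heidenhain pouches under histamine infusion; compound given iv (0.1–5 mg/kg) 1 h after infusion start. Pouch juice collected every 30 min, volume recorded, aliquot titrated for acid; outputs summed over 3 h post-dose, compared with the same animal's control. ED50 by linear regression.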

[2] = tested on: Canis familiaris; assay: Effective dose required to reduce acid out put when administered intravenously in dog; conditions: Canis lupus familiaris, iv; summary of the method: as §1
[3] = tested on: Canis familiaris; assay: Effective dose required to reduce acid out put when administered perorally in dog;Value ranges from (2.3-58.2); conditions: Canis lupus familiaris, po
Summary of the method: (§2)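 Heidenhain pouch mongrel dogs receiving histamine infusion; compound given orally by gavage 1 h after infusion began. Acid output from 30-min collections (volume, titrated aliquot) summed for 3 h after dosing, each dog its own control. ED50 derived by linear regression from percent inhibition across doses.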

[4] = tested on: Canis familiaris; assay: Effective dose required to reduce acid out put when administered intravenously in dog;Value ranges from […]; conditions: Canis lupus familiaris, iv; summary of the method: as §1
[5] = tested on: Rattus norvegicus; assay: Effective dose inhibiting ethanol-induced lesions was determined 1 h, after oral administration of absolute ethanol in rat
Summary of the method: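 Rats fasted and water-deprived 20 h; compound in 0.4% methylcellulose/saline given orally (1–30 mg/kg) 30 min before oral absolute ethanol (1 mL). Killed 1 h after ethanol; stomach opened along greater curvature, linear hemorrhagic lesion lengths summed per stomach. ED50 for lesion inhibition by regression analysis.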

[6] = tested on: Canis familiaris; assay: Effective dose required to reduce acid out put when administered perorally in dog;Value ranges from(1.6-13.4).; conditions: Canis lupus familiaris, po; summary of the method: as §2
[7] = tested on: Canis familiaris; assay: Inhibition of histamine stimulated gastric acid secretion in adult mongrel dogs at 2 mg/kg i.v.; conditions: Canis lupus familiaris, Stomach, route intravenous; summary of the method: as §1
[8] = tested on: Canis familiaris; assay: Inhibition of histamine stimulated gastric acid secretion in adult mongrel dogs at 5 mg/kg i.v.; conditions: Canis lupus familiaris, Stomach, route intravenous; summary of the method: as §1
[9] = tested on: Canis familiaris; assay: Inhibition of histamine stimulated gastric acid secretion in adult mongrel dogs at 8 mg/kg compound administered perorally; conditions: Canis lupus familiaris, Stomach, route oral; summary of the method: as §2
[10] = tested on: Rattus norvegicus; assay: Antisecretory activity of intraperitoneally injected compound (40 mg/kg) in pylorus-ligated rat
Summary of the method: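 Rats fasted 24 h, anesthetized, pylorus ligated; compound in 2.5% Tween 80 given ip (0.5 mL/200 g) at ligation. Killed 4 h later; gastric contents volume recorded, aliquots titrated with 0.1 N NaOH for acid output. Six rats per compound, eight controls; percent inhibition computed, Student's t test.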

[11] = tested on: Canis familiaris; assay: Inhibition of histamine stimulated gastric acid secretion in adult mongrel dogs at 1 mg/kg i.v.; conditions: Canis lupus familiaris, Stomach, route intravenous; summary of the method: as §1
[12] = tested on: Canis familiaris; assay: Inhibition of histamine stimulated gastric acid secretion in adult mongrel dogs at 4 mg/kg administered perorally; conditions: Canis lupus familiaris, Stomach, route oral; summary of the method: as §2
[13] = tested on: Canis familiaris; assay: Inhibition of histamine stimulated gastric acid secretion in adult mongrel dogs at 2 mg/kg compound administered perorally; conditions: Canis lupus familiaris, Stomach, route oral; summary of the method: as §2
[14] = tested on: Canis familiaris; assay: Effective dose required to reduce acid out put when administered perorally in dog; conditions: Canis lupus familiaris, po; summary of the method: as §2

| Compound | ED50 [5] [mg/kg] | inhibition in vivo at 2 mg/kg [7] [%] | inhibition in vivo at 5 mg/kg [8] [%] | inhibition in vivo at 8 mg/kg [9] [%] | Inhibition [10] [%] | inhibition in vivo at 1 mg/kg [11] [%] | inhibition in vivo at 4 mg/kg [12] [%] | further results |
| --- | --- | --- | --- | --- | --- | --- | --- | --- |
| Cc1nc2c(CCc3ccccc3)cccn2c1N | – | – | – | – | – | – | – | inhibition in vivo at 0.1 mg/kg [1]: 26%; ED50 [2]: 1 mg/kg; ED50 [3]: 6.7 mg/kg |
| Cc1nc2c3c(ccn2c1CC#N)CCC(c1ccccc1)O3 (stereo not given) | 1.7 | – | – | – | – | – | – | ED50 [4]: 0.06 mg/kg; ED50 [6]: 3.7 mg/kg |
| Cc1nc2c(/C=C/c3ccccc3)cccn2c1CC#N | 3 | 0 | 18 | 2 | 18 | – | – | – |
| Cc1nc2c(C/C=C\c3ccccc3)cccn2c1N | 6.4 | – | 20 | 0 | 4 | – | – | – |
| Cc1nc2ccc(/C=C/c3ccccc3)cn2c1C | 1.7 | – | 0 | 0 | 55 | – | – | – |
| Cc1nc2c(/C=C\Cc3ccccc3)cccn2c1N | 8.6 | – | – | – | 52 | 32 | 0 | – |
| Cc1nc2c(/C=C\c3ccccc3)cccn2c1CC#N | 2 | 76 | – | 41 | 49 | 79 | 0 | – |
| Cc1nc2c(/C=C\Cc3ccccc3)cccn2c1C | 6.6 | 47 | – | 54 | 96 | 24 | 13 | – |
| Cc1nc2c(/C=C\c3ccsc3)cccn2c1C | 24 | 82 | – | 79 | 54 | 64 | 38 | inhibition in vivo at 2 mg/kg [13]: 5%; ED50 [14]: 4.8 mg/kg |
| Cc1nc2c(/C=C\c3ccccc3)cccn2c1N | 23 | 62 | 67 | 4 | 83 | 66 | – | inhibition in vivo at 2 mg/kg [13]: 0% |
| CCc1c(C)nc2c(/C=C\c3ccccc3)cccn12 | 0.8 | 12 | – | 21 | 65 | – | – | – |
| CCc1nc2c(/C=C\c3ccccc3)cccn2c1C | – | 42 | – | 21 | 96 | – | – | – |
| Cc1nc2c(OCc3ccccc3)cccn2c1C | 10 | – | – | 26 | 99 | 90 | 0 | – |
| C/C(=C\c1ccccc1)c1cccn2c(C)c(C)nc12 | 5 | 44 | – | 29 | 71 | – | – | – |
| Cc1nc2c(/C=C\c3ccccc3)nccn2c1C | 5.2 | – | 0 | 0 | 74 | – | – | – |
| Cc1nc2cc(/C=C/c3ccccc3)ccn2c1C | – | – | 0 | 0 | 40 | – | – | – |
| C/C(=C\c1cccn2c(C)c(C)nc12)c1ccccc1 | – | 65 | – | 37 | 98 | 72 | 17 | – |
| Cc1nc2c(/C=C\c3ccccc3)cccn2c1C | – | 76 | 86 | 74 | 83 | 62 | 37 | inhibition in vivo at 2 mg/kg [13]: 25%; ED50 [2]: 0.7 mg/kg; ED50 [14]: 4.8 mg/kg |
| Cc1nc2c(C/C=C/c3ccccc3)cccn2c1CC#N | 12 | – | 4 | – | 27 | – | – | – |
| Cc1nc2c(/C=C/Cc3ccccc3)cccn2c1CC#N | 4 | – | 78 | 82 | – | 69 | 53 | inhibition in vivo at 0.1 mg/kg [1]: 9%; inhibition in vivo at 2 mg/kg [13]: 43%; ED50 [2]: 1 mg/kg; ED50 [14]: 4 mg/kg |
| Cc1nc2c(C/C=C\c3ccccc3)cccn2c1C | 5.5 | – | 0 | 0 | 58 | – | – | – |
| C(=C/c1cccn2c3c(nc12)CCCC3)/c1ccccc1 | 7.3 | 0 | – | – | 62 | – | – | – |
| Cc1nc2c(/C=C/c3ccccc3)cccn2c1C | 10.4 | 26 | – | 3 | 39 | – | – | – |
| Cc1nc2c(/C=C/c3ccccc3)cccn2c1N | 13 | 24 | 0 | 6 | 33 | – | – | – |
| Cc1nc2c(C#Cc3ccccc3)nccn2c1C | 3.7 | – | 0 | 11 | 0 | – | – | – |
| Cc1nc2cccc(/C=C/c3ccccc3)n2c1C | 5.5 | – | 0 | – | – | – | 0 | – |
| C(=C/c1cccn2c3c(nc12)CCC3)/c1ccccc1 | 5.2 | – | 8 | – | 24 | – | – | – |
